Data from ChEMBL document CHEMBL1142348, “beta-N-Biaryl ether sulfonamide hydroxamates as potent gelatinase inhibitors: part 1. Design, synthesis, and lead identification” (Bioorg Med Chem Lett, 2008).
pIC50: −log10 of the molar value. Values after ≈ are worked out from the molar mass of the structure shown.

How the values were obtained:
Interstitial collagenase = target: T1, Interstitial collagenase (Homo sapiens, UniProt P03956); experiment: Inhibition of catalytic domain MMP1
T1 sequence (P03956 whole entry): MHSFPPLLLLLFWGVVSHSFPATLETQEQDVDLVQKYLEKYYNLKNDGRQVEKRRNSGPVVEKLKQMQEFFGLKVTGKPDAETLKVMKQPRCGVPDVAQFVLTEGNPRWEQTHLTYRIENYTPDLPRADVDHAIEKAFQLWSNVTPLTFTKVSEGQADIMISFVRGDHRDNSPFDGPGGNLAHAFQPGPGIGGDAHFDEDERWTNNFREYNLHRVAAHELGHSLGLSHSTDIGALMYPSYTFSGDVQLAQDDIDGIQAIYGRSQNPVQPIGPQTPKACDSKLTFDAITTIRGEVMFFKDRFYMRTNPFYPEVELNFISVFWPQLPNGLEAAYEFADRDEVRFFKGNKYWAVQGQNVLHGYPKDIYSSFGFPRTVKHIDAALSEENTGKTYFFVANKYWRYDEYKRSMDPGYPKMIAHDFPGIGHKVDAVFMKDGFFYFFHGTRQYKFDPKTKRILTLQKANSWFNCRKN

[1] = target: T2, Matrix metalloproteinase-9 (Homo sapiens, UniProt P14780); experiment: Inhibition of catalytic domain MMP9
Method in brief: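 Peptide-cleavage FRET assay using MMP-1 and -9 catalytic domains or full-length MMP-2, each titrated to give linear velocity. Enzyme was preincubated with inhibitor for 1 h at room temperature in 50 mM Hepes pH 7.4, 10 mM CaCl2, 0.05% Brij-35, final DMSO 0.04%. Eu/QSY7-labelled peptide substrate was then added for 15 min at room temperature, and liberated Eu fluorescence was read.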

[2] = target: T3, 72 kDa type IV collagenase (Homo sapiens, UniProt P08253); experiment: Inhibition of full length MMP2
Target sequence in this assay (P08253 whole entry, the tested form may be a part): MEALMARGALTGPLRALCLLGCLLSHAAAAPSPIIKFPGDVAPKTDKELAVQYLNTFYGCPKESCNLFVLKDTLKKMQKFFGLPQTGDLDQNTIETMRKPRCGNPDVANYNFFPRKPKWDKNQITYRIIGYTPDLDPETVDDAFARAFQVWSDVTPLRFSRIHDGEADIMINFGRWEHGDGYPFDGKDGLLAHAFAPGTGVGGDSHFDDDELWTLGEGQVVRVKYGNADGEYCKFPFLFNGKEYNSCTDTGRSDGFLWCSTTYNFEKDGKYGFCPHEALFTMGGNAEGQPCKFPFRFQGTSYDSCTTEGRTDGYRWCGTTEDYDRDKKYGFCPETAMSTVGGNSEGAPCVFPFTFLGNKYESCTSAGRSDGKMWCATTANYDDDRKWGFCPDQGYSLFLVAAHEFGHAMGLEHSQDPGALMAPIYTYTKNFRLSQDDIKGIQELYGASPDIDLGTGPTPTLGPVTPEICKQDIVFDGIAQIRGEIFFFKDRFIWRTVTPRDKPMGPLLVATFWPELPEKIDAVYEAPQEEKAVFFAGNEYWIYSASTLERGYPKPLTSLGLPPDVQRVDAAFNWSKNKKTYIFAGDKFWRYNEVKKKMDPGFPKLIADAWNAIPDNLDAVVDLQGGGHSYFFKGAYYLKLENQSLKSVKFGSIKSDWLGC

[3] = Selectivity ratio, IC50 for full length MMP2 to IC50 for catalytic domain MMP9
Method in brief: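 Full-length MMP-2 and MMP-9 catalytic domain, each titrated for linear velocity, in 50 mM Hepes pH 7.4, 10 mM CaCl2, 0.05% Brij-35. Preincubated 1 h at room temperature with compound dilutions (final DMSO 0.04%). Eu/QSY7-quenched peptide substrate added for 15 min at room temperature; cleavage read as Eu fluorescence. Triplicate 16-point curves, nonlinear regression; ratio is MMP-2 IC50/MMP-9 IC50.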

[4] = Volume of distribution in rat at steady state at 0.5 mg/kg, iv; type: ADME, organism-based; parameters: dose 0.5 mg/kg, route intravenous; conditions: in vivo, read-out: Vdss
Method in brief: (§1)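 Rats, n=4 per group, single intravenous dose of 0.5 mg/kg. Plasma Cmax was taken at t = 5 min. Apparent elimination half-life, AUC, steady-state volume of distribution and clearance were derived from the plasma profile. Values are means of the 4 animals.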

[5] = Solubility in water at pH 2; type: physicochemical
[6] = Cmax in rat at 0.5 mg/kg, iv; type: ADME, organism-based; parameters: dose 0.5 mg/kg, route intravenous; conditions: in vivo; method in brief: as §1
[7] = Clearance in rat at 0.5 mg/kg, iv; type: ADME, organism-based; parameters: dose 0.5 mg/kg, route intravenous; conditions: in vivo; method in brief: as §1
[8] = Stability in human liver microsomes
[9] = Half life in rat at 0.5 mg/kg, iv; type: ADME, organism-based; parameters: dose 0.5 mg/kg, route intravenous; conditions: in vivo; method in brief: as §1
[10] = Solubility in water at pH 7; type: physicochemical
[11] = AUC in rat at 0.5 mg/kg, iv; type: ADME, organism-based; parameters: dose 0.5 mg/kg, route intravenous; conditions: plasma; method in brief: as §1
[12] = Stability in rat liver microsomes
[13] = target: T2, Matrix metalloproteinase-9; experiment: Inhibition of MMP9 catalytic domain at 10 uM
[14] = target: T3, 72 kDa type IV collagenase; experiment: Inhibition of full length MMP2 at 10 uM
Target sequence in this assay (P08253 110-660 limits assumed): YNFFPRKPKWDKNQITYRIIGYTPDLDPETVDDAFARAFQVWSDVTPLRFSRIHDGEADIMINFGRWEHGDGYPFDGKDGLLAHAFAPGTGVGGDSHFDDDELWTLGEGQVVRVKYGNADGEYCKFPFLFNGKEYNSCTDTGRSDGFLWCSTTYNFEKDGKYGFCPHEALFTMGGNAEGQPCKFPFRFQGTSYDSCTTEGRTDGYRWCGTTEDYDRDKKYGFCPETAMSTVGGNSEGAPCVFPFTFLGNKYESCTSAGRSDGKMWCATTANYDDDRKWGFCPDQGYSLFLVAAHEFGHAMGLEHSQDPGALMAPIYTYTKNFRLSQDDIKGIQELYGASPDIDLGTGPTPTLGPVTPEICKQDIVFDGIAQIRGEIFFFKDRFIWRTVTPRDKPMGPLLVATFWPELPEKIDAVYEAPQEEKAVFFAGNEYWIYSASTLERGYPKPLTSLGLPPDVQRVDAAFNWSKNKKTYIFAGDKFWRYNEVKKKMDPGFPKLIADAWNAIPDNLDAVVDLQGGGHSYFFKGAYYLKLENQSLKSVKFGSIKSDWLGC

T2 sequence (P14780 whole entry, the tested form may be a part): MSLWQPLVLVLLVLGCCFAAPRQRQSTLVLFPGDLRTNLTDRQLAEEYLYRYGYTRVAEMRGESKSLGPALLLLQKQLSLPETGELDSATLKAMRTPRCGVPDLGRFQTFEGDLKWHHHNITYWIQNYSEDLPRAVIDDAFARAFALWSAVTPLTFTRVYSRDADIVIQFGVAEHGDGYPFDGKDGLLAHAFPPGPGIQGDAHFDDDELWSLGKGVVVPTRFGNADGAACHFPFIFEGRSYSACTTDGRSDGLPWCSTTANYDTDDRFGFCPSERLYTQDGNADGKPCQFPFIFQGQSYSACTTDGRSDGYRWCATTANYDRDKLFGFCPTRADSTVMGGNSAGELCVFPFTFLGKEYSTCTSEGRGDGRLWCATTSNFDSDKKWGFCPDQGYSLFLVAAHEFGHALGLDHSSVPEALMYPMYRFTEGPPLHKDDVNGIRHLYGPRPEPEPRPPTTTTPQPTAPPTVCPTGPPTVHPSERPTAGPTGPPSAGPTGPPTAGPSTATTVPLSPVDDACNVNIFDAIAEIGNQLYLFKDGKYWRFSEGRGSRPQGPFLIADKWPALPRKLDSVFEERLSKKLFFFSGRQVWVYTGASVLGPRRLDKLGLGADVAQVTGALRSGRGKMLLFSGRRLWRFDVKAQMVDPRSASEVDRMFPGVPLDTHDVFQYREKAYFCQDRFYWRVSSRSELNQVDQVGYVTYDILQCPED

Row | SMILES | pIC50 [1] | pIC50 [2] | Ratio IC50 [3] | further results
1 | CS(=O)(=O)N(C[C@H](O)C(=O)NO)c1ccc(OCc2ccc(F)cc2)cc1 | 5.32 | 5.64 | 0.5 | pIC50 (Interstitial collagenase): < 5.00
2 | Cc1ccc(Oc2ccc(N(CC(C)(O)C(=O)NO)S(C)(=O)=O)cc2)cc1 (racemic) | 8.26 | 7.70 |  | Vd [4]: 1.5 L/kg; solubility [5]: < 5 µg/mL; Cmax [6]: 1500 nM; clearance [7]: 41.5 mL/min/kg; pIC50 (Interstitial collagenase): < 5.00; half-life [8]: 103 min; half-life [9]: 43.2 min; solubility [10]: 28 µg/mL (≈ 71 µM); AUC [11]: 220 ng·h/mL; half-life [12]: 10 min
3 | COc1ccc(C#Cc2ccc(N(C[C@H](O)C(=O)NO)S(C)(=O)=O)cc2)cc1 |  | 7.49 | 0.4 | pIC50 (Interstitial collagenase): < 5.00
4 | CS(=O)(=O)N(C[C@H](O)C(=O)NO)c1ccc(-c2ccccc2)cc1 |  |  |  | inhibition [13]: 79%; inhibition [14]: 87%
5 | CS(=O)(=O)N(C[C@H](O)C(=O)NO)c1ccc(S(=O)(=O)c2ccccc2)cc1 | < 5.00 | < 5.00 |  | 
6 | CS(=O)(=O)N(C[C@H](O)C(=O)NO)c1ccc(Oc2ccc(C(F)(F)F)cc2)cc1 |  |  | 9.9 | 
7 | Cc1ccc(Oc2ccc(N(CCC(=O)NO)S(C)(=O)=O)cc2)cc1 | 8.18 | 7.21 |  | pIC50 (Interstitial collagenase): < 5.00
8 | Cc1ccc(C#Cc2ccc(N(C[C@H](O)C(=O)NO)S(C)(=O)=O)cc2)cc1 | 7.36 | 7.33 | 1.1 | 
9 | CC(=O)N(C[C@H](O)C(=O)NO)c1ccc(Oc2ccc(Cl)cc2)cc1 | 6.03 | 5.90 |  | 
10 | CS(=O)(=O)N(C[C@H](O)C(=O)NO)c1ccc(OCc2ccc(C(F)(F)F)cc2)cc1 | 5.83 | 5.54 | 1.9 | pIC50 (Interstitial collagenase): < 5.00
11 | CS(=O)(=O)N(C[C@H](O)C(=O)NO)c1ccc(C#Cc2ccc(Cl)cc2)cc1 |  |  | 1.2 | 
12 | Cc1ccc(Oc2ccc(N(C[C@H](O)C(=O)NO)S(C)(=O)=O)cc2)cc1 |  |  |  | Vd [4]: 1.4 L/kg; solubility [5]: < 5 µg/mL; Cmax [6]: 1300 nM; clearance [7]: 47.5 mL/min/kg; half-life [9]: 25.8 min; solubility [10]: 28 µg/mL (≈ 73.6 µM); AUC [11]: 180 ng·h/mL
13 | CCCS(=O)(=O)N(C[C@H](O)C(=O)NO)c1ccc(Oc2ccc(C)cc2)cc1 |  |  | 4.1 | 
14 | CO[C@@H](CN(c1ccc(Oc2ccc(C)cc2)cc1)S(C)(=O)=O)C(=O)NO | 8.42 | 7.44 |  | 
15 | CS(=O)(=O)N(C[C@H](O)C(=O)NO)c1ccc(Oc2ccc(Cl)cc2)cc1 |  |  | 7.4 | 
16 | Cc1ccc(Oc2ccc(N(CC(=O)NO)S(C)(=O)=O)cc2)cc1 | 7.51 | 7.14 |  | 
17 | Cc1ccc(Oc2ccc(N(C[C@H](O)C(=O)NO)S(=O)(=O)Cc3ccccc3)cc2)cc1 |  |  | 6.3 | 
18 | CS(=O)(=O)N(C[C@H](O)C(=O)NO)c1ccc(Sc2ccc(F)cc2)cc1 | 6.98 | 6.55 | 2.7 | 
19 | CS(=O)(=O)N(C[C@H](O)C(=O)NO)c1ccc(Oc2ccccc2)cc1 | 7.41 | 6.61 | 6.3 | 
20 | CS(=O)(=O)N(C[C@H](O)C(=O)NO)c1ccc(OCc2ccc(Cl)cc2)cc1 | 6.01 | 6.05 | 0.9 | pIC50 (Interstitial collagenase): < 5.00
21 | CS(=O)(=O)N(CC(=O)NO)c1ccc(Oc2ccccc2)cc1 | 6.42 | 6.83 |  | pIC50 (Interstitial collagenase): < 5.00
22 | Cc1ccc(Oc2ccc(N(C[C@H](O)C(=O)NO)S(=O)(=O)Cc3ccncc3)cc2)cc1 |  |  | 6.4 | 
23 | CO[C@H](CN(c1ccc(Oc2ccc(C)cc2)cc1)S(C)(=O)=O)C(=O)NO | 7.89 |  |  | 
24 | Cc1ccc(Oc2ccc(N(C[C@H](O)C(=O)O)S(C)(=O)=O)cc2)cc1 |  |  |  | inhibition [13]: < 10%; inhibition [14]: < 10%
25 | CC(C)C(=O)N(C[C@H](O)C(=O)NO)c1ccc(Oc2ccc(Cl)cc2)cc1 | 6.62 | 6.54 |  | 
26 | CCS(=O)(=O)N(C[C@H](O)C(=O)NO)c1ccc(Oc2ccc(C)cc2)cc1 | 7.55 | 6.85 | 5.1 | 
27 | Cc1ccc(Sc2ccc(N(C[C@H](O)C(=O)NO)S(C)(=O)=O)cc2)cc1 | 7.27 | 6.53 | 5.5 | 
28 | Cc1ccc(Oc2ccc(N(C[C@H](O)C(=O)NO)S(=O)(=O)Cc3cccnc3)cc2)cc1 |  |  | 5.8 | 
29 | Cc1ccc(Oc2ccc(N(C[C@@H](O)C(=O)NO)S(C)(=O)=O)cc2)cc1 | 7.92 | 7.17 |  | 
